Screens from PubChem BioAssay.
PfG6PD inh: PfG6PD (Plasmodium falciparum) enzyme inhibition; 0.78% of 350,000 active; inhibition, % at 20 µM; PfGluPho enzyme, NADPH resazurin-diaphorase fluorescence; AID 504690;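 active means inhibition reaching at least a set limit at 20 µM in the primary screen, cut at about 59% in these data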;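 further: 0% = DMSO wells with substrate and 100% = DMSO wells lacking glucose-6-phosphate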
Exocytosis inh: blocks lytic granule exocytosis | inhibition, % at 10 µM | AID 651702 | 0.66% of 360,000 active | TALL-104 LAMP-1 surface exposure, flow cytometry; cells stimulated with thapsigargin and PMA;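 active means inhibition above about 55%, limit read from the data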
HKDC1 inh: HKDC1 (human) hexokinase inhibition; recombinant HKDC1, G6PDH/diaphorase resazurin coupled fluorescence; inhibition, % at 20 µM; 0.16% of 340,000 active; AID 493160;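 active means inhibition above about 35% when tested at 20 µM, limit read from the data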;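 further: plate controls were DMSO wells with enzyme for no effect and DMSO wells lacking enzyme for full effect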
Target sequence (Q2TB90 whole entry, looked up): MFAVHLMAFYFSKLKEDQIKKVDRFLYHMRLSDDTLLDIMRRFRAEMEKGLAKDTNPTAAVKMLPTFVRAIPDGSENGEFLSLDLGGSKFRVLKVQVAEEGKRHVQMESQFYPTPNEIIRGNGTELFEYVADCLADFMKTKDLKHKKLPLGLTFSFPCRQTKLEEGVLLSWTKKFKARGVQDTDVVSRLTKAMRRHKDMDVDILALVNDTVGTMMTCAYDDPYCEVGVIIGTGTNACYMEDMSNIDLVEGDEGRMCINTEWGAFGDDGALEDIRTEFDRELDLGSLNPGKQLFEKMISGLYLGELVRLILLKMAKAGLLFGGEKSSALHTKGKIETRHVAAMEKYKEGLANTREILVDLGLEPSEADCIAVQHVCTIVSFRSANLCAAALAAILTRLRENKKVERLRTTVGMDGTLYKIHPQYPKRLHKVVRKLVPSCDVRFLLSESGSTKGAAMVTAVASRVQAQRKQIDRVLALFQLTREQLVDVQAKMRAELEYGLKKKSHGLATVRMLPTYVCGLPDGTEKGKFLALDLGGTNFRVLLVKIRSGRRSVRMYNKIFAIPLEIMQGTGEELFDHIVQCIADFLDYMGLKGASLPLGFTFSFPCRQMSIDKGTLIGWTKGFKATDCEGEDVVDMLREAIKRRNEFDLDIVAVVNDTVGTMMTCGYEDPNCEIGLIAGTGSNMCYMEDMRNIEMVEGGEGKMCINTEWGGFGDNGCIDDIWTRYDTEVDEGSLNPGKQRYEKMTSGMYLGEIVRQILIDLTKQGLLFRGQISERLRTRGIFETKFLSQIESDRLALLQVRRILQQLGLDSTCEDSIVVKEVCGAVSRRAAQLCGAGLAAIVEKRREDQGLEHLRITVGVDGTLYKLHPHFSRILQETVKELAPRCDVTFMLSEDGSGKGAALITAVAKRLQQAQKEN
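Test system: recombinant HKDC1 (HK5) hexokinase enzyme, produced in-house; Amount: enzyme 5 µg/mL final; Buffer or medium: Tris pH 8.0 buffer with MgCl2, Tween-20, BSA, BME; Reagent: glucose and ATP substrates; Doses: 20 µM test compound, 1% DMSO; Incubation: 90 min reaction incubation at room temperature, dark; Detection: resorufin fluorescence at 613 nm.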
ABHD5-PLIN5 inh: blocks binding of human ABHD5 to perilipin-5 | Q00G26+Q8WTS1 | Split G. princeps luciferase complementation, luminescence, 4 h | inhibition, % at 4 µM | 0.78% of 360,000 active | AID 602281;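 active means inhibition above the mean inhibition across every tested compound plus 3 SD, cut at about 22% in these data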;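 further: 0% = DMSO only wells and the 100% control is not disclosed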
PfGluPho conf: confirmation of Plasmodium falciparum G6PD inhibitors. shares compounds with PfG6PD inh. recombinant PfGluPho, NADPH-diaphorase-resazurin fluorescence. inhibition, % at 20 µM. 34% of 2,400 active;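 active means inhibition of at least 50% at 20 µM in any single replicate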;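 further: 0% = DMSO with substrate and 100% = DMSO lacking glucose-6-phosphate substrate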
Diaph ctr 10uM: diaphorase inhibition or oxidation at 10 uM NADPH. shares compounds with PfG6PD inh. diaphorase-coupled resazurin reduction, fluorescence, NADPH 10 uM. inhibition, % at 20 µM. 39% of 820 active;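 active means average inhibition reaching 50% or more with the compound at 20 µM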;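 further: resorufin red fluorescence formed as diaphorase reduces resazurin using NADPH; 0% = DMSO with enzyme and 100% = DMSO without enzyme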
Diaph ctr 30uM: diaphorase inhibition or oxidation at 30 uM NADPH | shares compounds with PfG6PD inh | Diaphorase/resazurin coupled assay, resorufin fluorescence | inhibition, % at 20 µM | 29% of 820 active;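 active means inhibition averaging 50% or more, tested at 20 µM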;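 further: 0% = DMSO with enzyme and 100% = DMSO wells lacking diaphorase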
Starred values were filed as active, the others as inactive; / = not tested or not shown. Only some compounds are listed: those with a hit (about 2.2% of all), similar ones and a draw of the others.

SMILES	PfG6PD inh	Exocytosis inh	HKDC1 inh	ABHD5-PLIN5 inh	PfGluPho conf	others
CCn1c(=O)n(CC)c2cc(S(=O)(=O)N3CCc4ccccc43)ccc21	78*	1	-10	3	44
O=C(CNc1ccccc1)N/N=C/c1ccc2c(c1)OCO2	19	-2	-9	0	/
O=C(CSCc1ccc(Cl)cc1)N/N=C/c1c(Cl)cccc1Cl	8	-1	-11	-3	/
CC(Sc1ccccc1)C(=O)N/N=C/c1ccccc1 (stereo not given)	77*	8	1	1	41
Cc1ccc2nc(-c3ccc4c(c3)NC(=O)CO4)cn2c1	104*	-9	-2	-6	41
O=C(NC1CC1)C(=O)c1c[nH]c2ccccc12	3	9	-3	4	/
O=C1OC(c2ccc(O)cc2)(c2ccccc2O)c2ccccc21 (stereo not given)	-33	-1	0	-3	/
CCN1CCN(Cc2c(O)ccc3c2O/C(=C\c2ccccc2)C3=O)CC1	7	-1	4	5	/
O=C(NCCn1cc(SCc2ccc(F)cc2)c2ccccc21)c1c(F)cccc1F	86*	22	0	-12	-11
O=C(O)c1cccc2c1C(=O)c1cc([N+](=O)[O-])ccc1-2	-6	-5	2	5	/
O=C(N=Nc1c(O)[nH]c2ccccc12)c1cc(-c2cccs2)[nH]n1	92*	-2	11	-2	39
CC(C)CNS(=O)(=O)c1ccc(Br)cc1N1CCC[C@@H]1CO	-4	-6	13	-5	/
CCCNCc1cc(Br)ccc1OCC(=O)NCCc1ccccc1	-13	0	1	11	/
COc1cc(SC)ccc1C(=O)Nc1ccc(C)cc1	61*	2	-10	-8	22
Cn1c(N)c(C(=O)CSc2nnc(C3CC3)n2N)c(=O)n(C)c1=O	0	-3	-4	9	/
Cc1ccc(OS(=O)(=O)c2c(C)nn(C)c2Cl)c(C)c1	75*	-2	-1	1	34
C/C=C/c1ccc2c(c1)O[C@H](CN(C)CC1CCOCC1)[C@@H](C)CN([C@H](C)CO)S2(=O)=O	-2	4	/	0	/
O=C(CSc1nc2nn(-c3ccccc3)c(=O)c-2c2n1CCCCC2)c1ccc(O)c(O)c1	1	-1	13	0	/
O=c1[nH]c2ccc(NS(=O)(=O)c3ccc(F)c(Cl)c3)cc2[nH]1	63*	-8	3	-1	16
O=C(CNC(=O)c1ccccc1)NCC(=O)OCC(=O)c1ccc([N+](=O)[O-])cc1	59*	1	-9	-7	55*	Diaph ctr 10uM=-18;Diaph ctr 30uM=-16
O=C(N/N=C\c1cccc(Cl)c1)c1ccc(Cn2cc(Br)c([N+](=O)[O-])n2)o1	51	-7	2	2	/
O=C(Nc1ccccc1SC(=O)c1ccccc1)c1ccccc1	64*	15	/	-7	21
COc1ccc(NC(=O)C2Cc3ccccc3CN2C(=O)c2ccccc2)cn1 (stereo not given)	61*	0	1	0	48
N#Cc1c(/N=C/C=C/c2ccccc2)sc2c1CCCC2	60*	5	-7	-1	16
CCSc1nc2c([nH]1)c(=O)n(C)c(=S)n2C	62*	-2	-1	1	41
SMILES	PfG6PD inh	Exocytosis inh	HKDC1 inh	ABHD5-PLIN5 inh	PfGluPho conf	others
COc1cccc(NC(=O)CCNC(=O)N2CC(=O)Nc3ccccc32)c1	-3	3	-2	0	/
Cc1[nH]c2ccccc2c1/C=N/NC(=O)c1cccc(S(=O)(=O)Nc2cccc(C(F)(F)F)c2)c1	66*	-1	2	-3	15
CCOc1ccc2ccccc2c1/C=N/NC(=O)c1ccncc1	72*	-5	-6	-5	66*	Diaph ctr 10uM=61*;Diaph ctr 30uM=47
COC(=O)c1ccccc1NC(=O)c1sc(=S)n(C)c1N	63*	11	-2	2	40
Clc1ccc2nc(-c3ccccc3)c(Cc3ccsc3)n2c1	/	-3	/	1	/
Cc1ccc(-c2c3c([nH]c(=S)c2C#N)CCCC3)o1	59*	-3	2	13	34
COC(=O)C1=CN(c2cccc(OCc3ccccc3)c2)C(N)=C(C#N)C1c1cccc(F)c1 (stereo not given)	/	4	/	-3	/
O=C(Nc1nnc(C2CC2)s1)c1ccc(S(=O)(=O)c2ccccc2)cc1	-42	0	-8	-7	/
CC1=C(SCCC#N)S/C(=C2\SC(C)=C(SCCC#N)S2)S1	60*	7	1	-2	3
Cc1ccc(CNC(=O)CCSCc2ccccc2C)cc1	2	0	-4	2	/
Cc1nc(C)c(-c2csc(Nc3ccc(N)cc3)n2)s1	32	-6	1	-16	/
CCC(=O)/C=C1/Sc2ccccc2N1CC	53	0	6	-7	/
CC(C)NC(=O)c1sc(=S)n2c1[nH]c(=O)c1ccc(C(=O)NCCc3ccc(Cl)cc3)cc12	-15	0	16	6	/
Cc1ccc(-c2nc3ncccn3c2Nc2ccccc2C)o1	20	1	-4	7	/
O=C(Nc1ccc([N+](=O)[O-])cc1Cl)c1cccc([N+](=O)[O-])c1	5	-2	/	5	/
CCC1(CC)Cc2ccccc2-c2nc(NN)[nH]c(=O)c21	76*	-5	5	-9	31
Cc1occc1C(=O)N1CCCC(N2CCN(c3ccccc3F)CC2)C1 (stereo not given)	-3	-2	-1	5	/
O=C1OC2(c3ccccc31)c1ccccc1-c1ccccc12	84*	-10	3	-2	31
Cc1cccc(C(=O)Nc2ccc(C(=O)c3ccccc3)cc2)c1	63*	-33	0	-6	6
CC1(OC(=O)C2CCCC2)C(=O)C=C2C=C(c3ccsc3)N(Cc3ccc4c(c3)OCO4)C=C2C1=O (stereo not given)	61*	-1	27	-10	53*	Diaph ctr 10uM=8;Diaph ctr 30uM=3
O=C(O)c1ccc(-c2nc(-c3ccc(Cl)cc3Cl)cs2)cc1	-23	-4	-1	10	/
CCN1/C(=C/C=C/C=C/C=C/c2sc3ccccc3[n+]2CC)Sc2ccccc21	64*	-50	25	7	96*	Diaph ctr 10uM=34;Diaph ctr 30uM=33
c1ccc(N2CCN(c3nc(-c4cccs4)nc4ccccc34)CC2)cc1	9	0	-8	-8	/
NC(=O)c1c(NC(=O)C2COc3ccccc3O2)sc2c1CCN(Cc1ccccc1)C2 (stereo not given)	7	-3	-7	-5	/
O=c1cc(CN2CCN(c3ccc(O)cc3)CC2)nc2scc(-c3ccccc3)n12	65*	1	7	-5	29
Cc1c(Nc2cc(Cl)c3nonc3c2[N+](=O)[O-])c(=O)n(-c2ccccc2)n1C	22	8	1	21	/
CCCCN1C(=O)c2ccc(C(=O)NC3(C)CCS(=O)(=O)C3)cc2C1=O (stereo not given)	-20	0	-1	-7	/
S=C(Nc1ccccn1)c1ccccn1	67*	1	4	-11	13
NS(=O)(=O)c1ccc(Nc2nc(-c3ccc(O)cc3O)cs2)cc1	69*	4	-9	-22	-2
Cc1ccc(OC(C)C(=O)Nc2cccc(S(=O)(=O)N3CCCCCC3)c2)cc1 (stereo not given)	17	-1	/	-1	/
